Substitutions are numbered along the chain they refer to.
How the values were obtained:
GK-WT = biological target: T1, GK-WT (Homo sapiens, UniProt P35557); assay: D-glucose binding by tryptophan fluorescence titration; settings: for ΔG of glucose binding / ΔH of glucose binding / ΔS of glucose binding: pure wild type GK, 25 °C, pH 7.3, Vant Hoff plot
T1 sequence (P35557 1-465): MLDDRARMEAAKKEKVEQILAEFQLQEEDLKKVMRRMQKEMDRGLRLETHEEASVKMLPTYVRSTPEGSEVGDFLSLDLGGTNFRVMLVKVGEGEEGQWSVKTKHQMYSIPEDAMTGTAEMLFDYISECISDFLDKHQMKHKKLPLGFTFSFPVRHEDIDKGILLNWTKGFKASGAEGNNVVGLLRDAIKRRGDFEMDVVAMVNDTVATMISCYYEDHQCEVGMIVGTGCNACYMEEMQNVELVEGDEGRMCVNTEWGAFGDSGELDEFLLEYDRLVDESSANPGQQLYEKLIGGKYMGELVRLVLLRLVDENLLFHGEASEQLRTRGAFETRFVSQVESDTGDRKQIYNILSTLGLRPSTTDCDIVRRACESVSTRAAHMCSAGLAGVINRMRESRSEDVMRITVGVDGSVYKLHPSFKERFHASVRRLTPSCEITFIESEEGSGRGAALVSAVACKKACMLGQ

GK- W257 (W99R/W167F) [1] = biological target: T2, GK- W257 (W99R/W167F) (Homo sapiens, UniProt P35557, W167F/W99R); assay: as above; settings: W-257, no GKA
T2 sequence (P35557 1-465 W99R/W167F): T1 sequence (P35557 1-465) with W99R, W167F

GK-W167 (W99R/W257F) = biological target: T3, GK-W167 (W99R/W257F) (Homo sapiens, UniProt P35557, W257F/W99R); assay: NADP+-coupled spectrophotometric kinetic assay; format: biochemical; settings: W-167, no GKA
T3 sequence (P35557 1-465 W99R/W257F): T1 sequence (P35557 1-465) with W99R, W257F
Summary of the method: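 Recombinant human β-cell glucokinase single-Trp variant, expressed in E. coli as a GST fusion and sequence-verified. Catalytic parameters came from an NADP+-coupled spectrophotometric assay run with or without 30% glycerol. Hill coefficient and glucose S0.5 were obtained by fitting v/Vmax = [glucose]^H/(K′+[glucose]^H), with […].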

GK- W257 (W99R/W167F) [2] = biological target: T2, GK- W257 (W99R/W167F); assay: NADP+-coupled spectrophotometric kinetic assay; format: biochemical; settings: W-257, no GKA
GK-W99 (W167F/W257F) = biological target: T4, GK-W99 (W167F/W257F) (Homo sapiens, UniProt P35557, W167F/W257F); assay: DSC thermal denaturation; settings: W-99 in buffer, 300 mM D-glucose
T4 sequence (P35557 1-465 W167F/W257F): T1 sequence (P35557 1-465) with W167F, W257F
Summary of the method: (§1)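 Samples were degassed and scanned by DSC at 0.25 degree/min against a reference holding everything except protein. Tm and calorimetric ΔH were taken by integrating the Cp-vs-temperature thermogram; Cpm is the apparent heat capacity at the maximum.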

GK- W257 (W99R/W167F) [3] = biological target: T2, GK- W257 (W99R/W167F); assay: DSC thermal denaturation; settings: W-257 in buffer, 300 mM D-glucose
Summary of the method: as §1

- Kd (GK-WT; D-glucose binding KD, GK-WT, no GKA, 20% glycerol): 1.8 mM
- Kd (GK-WT; D-glucose binding KD, GK-WT, no GKA, no glycerol): 7.4 mM
- Kd (GK-WT; glucose KD, 11 °C, absence of glycerol): 13.7 mM
- Kd (GK-WT; glucose KD, 45 °C, presence of glycerol): 1.15 mM
- ΔG of glucose binding (GK-WT; 20% glycerol): -3.82 kcal/mol
- ΔH of glucose binding (GK-WT; 20% glycerol): 4.78 ± 0.72 kcal/mol
- ΔS of glucose binding (GK-WT; 20% glycerol): 120+/−9 J/mol*K
- ΔG of glucose binding (GK-WT; no glycerol): -3.13 kcal/mol
- ΔH of glucose binding (GK-WT; no glycerol): 8.13 ± 0.48 kcal/mol
- ΔS of glucose binding (GK-WT; no glycerol): 157+/−4 J/mol*K
- Kd (GK- W257 (W99R/W167F) [1]; 20% glycerol): 2.09 mM
- Kd (GK- W257 (W99R/W167F) [1]; no glycerol): 11.3 mM
- Glucose S0.5 (GK-W167 (W99R/W257F); 30% glycerol): 0.82 mM
- kcat (GK-W167 (W99R/W257F); 30% glycerol): 26.2 s⁻¹
- nH (Hill coefficient towards glucose) (GK-W167 (W99R/W257F); 30% glycerol): 1.32
- Glucose S0.5 (GK-W167 (W99R/W257F); no glycerol): 2.28 mM
- kcat (GK-W167 (W99R/W257F); no glycerol): 69.9 s⁻¹
- nH (Hill coefficient towards glucose) (GK-W167 (W99R/W257F); no glycerol): 1.53
- Glucose S0.5 (GK- W257 (W99R/W167F) [2]; 30% glycerol): 4.70 mM
- kcat (GK- W257 (W99R/W167F) [2]; 30% glycerol): 6.37 s⁻¹
- nH (Hill coefficient towards glucose) (GK- W257 (W99R/W167F) [2]; 30% glycerol): 1.43
- Glucose S0.5 (GK- W257 (W99R/W167F) [2]; no glycerol): 9.82 mM
- kcat (GK- W257 (W99R/W167F) [2]; no glycerol): 12.4 s⁻¹
- kcat/S0.5 (GK- W257 (W99R/W167F) [2]; no glycerol): 1270 M⁻¹ s⁻¹
- nH (Hill coefficient towards glucose) (GK- W257 (W99R/W167F) [2]; no glycerol): 1.23
- Cp^m (GK-W99 (W167F/W257F)): 100.8 kJ/mol/°C
- ΔH thermal denaturation (GK-W99 (W167F/W257F)): 102 kcal/mol
- Tm (GK-W99 (W167F/W257F); DSC): 49.6 °C
- Cp^m (GK- W257 (W99R/W167F) [3]): 122.6 kJ/mol/°C
- ΔH thermal denaturation (GK- W257 (W99R/W167F) [3]): 158 kcal/mol
- Tm (GK- W257 (W99R/W167F) [3]; DSC): 51.2 °C
Structure (SMILES): OC[C@H]1OC(O)[C@H](O)[C@@H](O)[C@@H]1O (stereo partly drawn) [D-glucose]

From paper PMC4180501 (Biochimica et biophysica acta, 2012)
